ChEMBL document CHEMBL1165878, “First biological evaluation of developed 3-benzyloxyfluorenes as novel class of MDR modulators” (Eur J Med Chem, 2010)

Tests used:
[1] = Lipophilicity, log P of the compound; format: physicochemical; details: octanol/water
[2] = molecular target: T1, ATP-dependent translocase ABCB1 (Homo sapiens, UniProt P08183); assay: Inhibition of ABCB1 efflux pump-mediated rhodamine 123 uptake expressed in mouse L5178Y cells assessed as fluorescence activity ratio at 10 uM; format: cell-based
T1 sequence (P08183 whole entry): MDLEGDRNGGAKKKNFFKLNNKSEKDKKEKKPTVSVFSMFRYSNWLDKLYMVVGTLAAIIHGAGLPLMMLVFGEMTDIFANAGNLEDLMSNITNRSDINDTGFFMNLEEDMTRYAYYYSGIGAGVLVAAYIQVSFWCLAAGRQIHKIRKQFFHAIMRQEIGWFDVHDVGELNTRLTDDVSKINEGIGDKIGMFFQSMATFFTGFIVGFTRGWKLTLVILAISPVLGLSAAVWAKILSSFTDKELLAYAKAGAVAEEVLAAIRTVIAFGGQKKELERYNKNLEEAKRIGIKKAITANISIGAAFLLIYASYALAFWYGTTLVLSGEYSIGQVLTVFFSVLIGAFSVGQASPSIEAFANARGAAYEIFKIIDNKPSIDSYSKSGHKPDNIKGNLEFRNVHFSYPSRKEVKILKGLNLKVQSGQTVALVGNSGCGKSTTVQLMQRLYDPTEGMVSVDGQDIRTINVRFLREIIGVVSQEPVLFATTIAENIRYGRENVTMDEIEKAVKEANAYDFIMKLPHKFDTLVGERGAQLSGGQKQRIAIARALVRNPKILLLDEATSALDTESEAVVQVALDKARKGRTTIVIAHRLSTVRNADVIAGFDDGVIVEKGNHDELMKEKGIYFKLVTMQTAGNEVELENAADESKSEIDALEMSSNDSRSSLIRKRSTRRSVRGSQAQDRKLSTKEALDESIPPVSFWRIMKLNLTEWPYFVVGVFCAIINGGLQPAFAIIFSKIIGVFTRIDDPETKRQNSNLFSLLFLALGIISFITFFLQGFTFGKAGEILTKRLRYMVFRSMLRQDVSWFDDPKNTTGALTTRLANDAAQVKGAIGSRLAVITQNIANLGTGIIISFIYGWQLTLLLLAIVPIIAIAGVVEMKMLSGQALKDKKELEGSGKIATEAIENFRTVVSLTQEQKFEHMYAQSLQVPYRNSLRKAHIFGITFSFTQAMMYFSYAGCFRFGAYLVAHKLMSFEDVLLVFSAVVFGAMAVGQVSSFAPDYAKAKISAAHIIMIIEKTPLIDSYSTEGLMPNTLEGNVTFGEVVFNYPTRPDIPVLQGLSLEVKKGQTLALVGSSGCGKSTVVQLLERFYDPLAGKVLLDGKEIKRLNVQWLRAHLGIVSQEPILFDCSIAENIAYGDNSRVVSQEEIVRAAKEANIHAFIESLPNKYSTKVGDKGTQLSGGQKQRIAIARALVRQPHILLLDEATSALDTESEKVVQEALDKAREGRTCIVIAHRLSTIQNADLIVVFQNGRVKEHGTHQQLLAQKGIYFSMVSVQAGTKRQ
In short: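 Mouse T lymphoma L5178Y parental line and an mdr1-retrovirally transfected subline overexpressing only ABCB1, grown in McCoy's 5A with 10% heat-inactivated horse serum and 2 mM glutamine. Rhodamine 123 uptake measured by flow cytometry, 1 ×10⁴ cells each, after resuspension in PBS. FAR = fluorescence of treated ABCB1 subline over parental line, each corrected to untreated control; mean of two determinations.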

[3] = molecular target: T1, ATP-dependent translocase ABCB1; assay: Inhibition of ABCB1 efflux pump-mediated rhodamine 123 uptake expressed in mouse L5178Y cells assessed as fluorescence activity ratio at 1 uM; format: cell-based

logP [1]	Ratio [2]	Ratio [3]	SMILES
6.59	5.92	1.11	Oc1ccc2oc3ncc(OCc4ccc(Cl)cc4)c(-c4ccc(Cl)cc4)c3c2c1
6.59	17.14	1	Oc1ccc2oc3ncc(OCc4cccc(Cl)c4)c(-c4cccc(Cl)c4)c3c2c1
6.59	2.61	1.81	Oc1ccc2oc3ncc(OCc4ccc(Cl)cc4)c(-c4cccc(Cl)c4)c3c2c1
5.97	56.85	1.23	Oc1ccc2oc3ncc(OCc4ccc(Cl)cc4)c(-c4ccccc4)c3c2c1
5.97	95.58	3.04	Oc1ccc2oc3ncc(OCc4ccccc4)c(-c4ccc(Cl)cc4)c3c2c1
5.97	10.47	1.35	Oc1ccc2oc3ncc(OCc4ccccc4)c(-c4cccc(Cl)c4)c3c2c1
5.97	57.42	1.26	Oc1ccc2oc3ncc(OCc4cccc(Cl)c4)c(-c4ccccc4)c3c2c1
5.38	34.49	1.75	Oc1ccc2oc3ncc(OCc4ccccc4)c(-c4ccccc4)c3c2c1
6.59	21.48	1.53	Oc1ccc2oc3ncc(OCc4cccc(Cl)c4)c(-c4ccc(Cl)cc4)c3c2c1
